In article PMC11771645 (Journal of Clinical Pharmacology, 2024):
Entries after “also recorded” stand apart in the source; their conditions may differ. Where two headings read alike, the source gives them in different places.

Key:
[1] = Phase 2 Friedreich's ataxia study, observed PK; assay type: in vivo; settings: human, plasma, oral, geometric mean; for AUC: AUC0‐8 h
How it was run: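 Phase 2 study in patients with Friedreich's ataxia, with repeated oral dosing of the test compound at 200 mg or 400 mg TID. Observed plasma Cmax and AUC0-8 h were summarised as geometric means on Day 1 and Day 91. These observed data served to verify the PBPK model, with simulated exposures judged accurate if within 1.5-fold of observed.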

Food-effect study = assay type: in vivo, human
CYP3A4 [2] = experiment: In vitro CYP3A4 induction; assay type: in vitro ADME, human
CYP1A2 = experiment: In vitro CYP1A2 induction; assay type: in vitro ADME, human
CYP3A4 [3] = molecular target: CYP3A4 (Homo sapiens, UniProt P08684); experiment: Reaction phenotyping studies; assay type: in vitro ADME
[4] = Unbound fraction in plasma; assay type: in vitro ADME; settings: human
[5] = Clinical PK in healthy volunteer studies; assay type: in vivo, human
CYP3A4 [6] = settings: cited from earlier work
CYP3A4 [7] = settings: cited from earlier work; remark: listed apart in the source
[8] = oral dose, male subjects; cited from earlier work
CYP2C9 = settings: clinical doses; cited from earlier work
CYP2C19 = settings: clinical doses; cited from earlier work
[9] = test system: breast cancer resistance protein (BCRP); settings: clinical doses; cited from earlier work
[10] = patients with Friedreich's ataxia; cited from earlier work
[11] = 400 mg vatiquinone with 200 mg itraconazole
[12] = Observed, Vatiquinone + Itraconazole (5 days TID, 200 mg)
[13] = in the presence of itraconazole
[14] = 400 mg vatiquinone with 600 mg rifampicin
[15] = Observed, Vatiquinone + Rifampicin (14 days TID, 600 mg)

Sequence of CYP3A4 (Homo sapiens, UniProt P08684) (P08684 whole entry): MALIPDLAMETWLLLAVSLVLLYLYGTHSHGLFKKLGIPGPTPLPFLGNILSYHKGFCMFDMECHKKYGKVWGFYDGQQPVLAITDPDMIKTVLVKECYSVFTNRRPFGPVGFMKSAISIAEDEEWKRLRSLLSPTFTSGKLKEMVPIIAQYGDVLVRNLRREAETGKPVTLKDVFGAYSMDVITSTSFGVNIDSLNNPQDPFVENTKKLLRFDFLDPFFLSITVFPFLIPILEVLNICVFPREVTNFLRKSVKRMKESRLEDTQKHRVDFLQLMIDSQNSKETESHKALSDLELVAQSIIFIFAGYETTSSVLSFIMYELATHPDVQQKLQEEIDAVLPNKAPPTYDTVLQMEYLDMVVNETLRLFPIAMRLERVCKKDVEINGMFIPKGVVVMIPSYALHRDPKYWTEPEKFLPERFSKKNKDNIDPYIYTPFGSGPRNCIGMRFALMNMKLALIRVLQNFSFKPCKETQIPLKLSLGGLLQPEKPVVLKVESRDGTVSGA

AUC, low‐fat meals compared with fasted (Food-effect study): 8 fold | CYP3A4 Indmax (CYP3A4 [2]; Scaled using rifampicin data): 4.26 | EC50 (CYP3A4 [2]; human): 3700 nM | CYP3A4 induction potential (CYP3A4 [2]; in vitro data): borderline potential inducer | CYP1A2 Indmax (CYP1A2; In vitro study): 2.61 | CYP1A2 Indmax (CYP1A2; Scaled using omeprazole data): 1.04 | EC50 (CYP1A2; human): 1800 nM | CYP1A2 induction potential (CYP1A2; in vitro data): borderline potential inducer | enzyme mediating vatiquinone metabolism (CYP3A4 [3]): mainly mediated by CYP3A4 | fraction unbound [4]: 0.022 | ka ([5]; Clinical study): 1.27 h⁻¹ | tlag ([5]; Clinical study): 3.67 h | CL/F (apparent oral clearance) ([5]; healthy volunteer studies, from AUC0-inf in the absence of itraconazole): 94.3 L/h | half-life ([5]; human, in vivo, oral): ~9 h
Compound: CC(C)=CCC/C(C)=C/CC/C(C)=C/CC[C@@](C)(O)CCC1=C(C)C(=O)C(C)=C(C)C1=O [Vatiquinone, alpha‐tocotrienol quinone]
AUC ([1]; 200 mg, 200 mg TID, Day 1, patients with Friedreich's ataxia): 1030 ng·h/mL | AUC ([1]; 200 mg, 200 mg TID, Day 91): 1950 ng·h/mL | Cmax ([1]; 200 mg, 200 mg TID, Day 1): 466 ng/mL | Cmax ([1]; 200 mg, 200 mg TID, Day 91): 689 ng/mL | AUC ([1]; 400 mg, 400 mg TID, Day 1, patients with Friedreich's ataxia): 2430 ng·h/mL | AUC ([1]; 400 mg, 400 mg TID, Day 91): 3490 ng·h/mL | Cmax ([1]; 400 mg, 400 mg TID, Day 1): 1020 ng/mL | Cmax ([1]; 400 mg, 400 mg TID, Day 91): 905 ng/mL | increase in vatiquinone AUC0‐inf (CYP3A4 [6]; [11]): ~2.9 fold | increase in vatiquinone Cmax (CYP3A4 [6]; [11]): approximately 3.5 fold | AUC0‐inf, geometric mean (CYP3A4 [6]; [12]): 11,300 h•ng/mL | Cmax, geometric mean (CYP3A4 [6]; [12]): 3430 ng/mL | increase in vatiquinone AUC0‐inf (CYP3A4 [6]; [13]): ~188% | increase in vatiquinone Cmax (CYP3A4 [6]; [13]): approximately 245% | decrease in vatiquinone AUC0‐inf (CYP3A4 [7]; [14]): ~46% | decrease in vatiquinone Cmax (CYP3A4 [7]; [14]): approximately 36% | AUC0‐inf, geometric mean (CYP3A4 [7]; [15]): 1830 ng·h/mL | Cmax, geometric mean (CYP3A4 [7]; [15]): 619 ng/mL | mean cumulative recovery [8]: 92.9% | recovery of unchanged vatiquinone in feces [8]: 6.77 % of dose | effect of vatiquinone on CYP2C9 substrate (tolbutamide) exposure (CYP2C9): did not have a significant impact; also recorded: lack of a clinically relevant effect | effect of vatiquinone on CYP2C19 substrate (omeprazole) exposure (CYP2C19): did not have a significant impact; also recorded: lack of a clinically relevant effect | effect of vatiquinone on BCRP substrate (rosuvastatin) exposure [9]: did not have a significant impact; also recorded: lack of a clinically relevant effect | tolerability [10]: well tolerated with no dose‐limiting toxicities
